Screening data deposited in PubChem by The Scripps Research Institute Molecular Screening Center.
Compounds with a hit are over-represented: about 4.6% of the library has one in this group of screens.
GPR7 antagonist: antagonists of human GPR7 (neuropeptides B/W receptor 1); GPR7-expressing cells, fluorescence antagonist assay; P48145; inhibition, % at 4.4 µM; hit rate 1.1% among 290,000; AID 1861; in the data active = inhibition above about 16%, passing the limit was not always enough;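 note: cells stimulated with the agonist NPW; 0% = agonist with vehicle and 100% = vehicle without agonist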
Target sequence (P48145 whole entry, looked up): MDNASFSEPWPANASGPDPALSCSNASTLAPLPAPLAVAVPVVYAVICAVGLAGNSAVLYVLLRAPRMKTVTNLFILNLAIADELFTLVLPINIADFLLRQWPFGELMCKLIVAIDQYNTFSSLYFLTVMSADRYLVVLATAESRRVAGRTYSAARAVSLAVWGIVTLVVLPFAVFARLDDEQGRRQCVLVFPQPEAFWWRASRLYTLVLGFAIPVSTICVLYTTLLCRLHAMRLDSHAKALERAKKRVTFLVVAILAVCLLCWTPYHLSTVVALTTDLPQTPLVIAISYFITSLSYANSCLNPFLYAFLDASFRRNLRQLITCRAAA
OX1R antag-1: OX1R (human) antagonism | O43613 | OX1R-expressing cells, FRET antagonist read-out | inhibition, % at 6.6 µM | hit rate 1.8% among 330,000 | AID 485270; in the data active = inhibition mostly above about 38%, no sharp cut-off; inactive = mostly below about 40%;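 note: 0% = agonist challenge alone and 100% = reference antagonist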
TAAR1 ag: agonists of human TAAR1; Q96RJ0; CHO RD-HGA16 TAAR1, Fluo-8 calcium fluorescence; vehicle wells 0%, saturating PEA agonist 100%; activation, % at 3 µM; hit rate 0.99% among 360,000; AID 624467;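 active = activation above the mean activation of all test compounds in the run plus 3 SD, cut at about 38% in these data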
Target sequence (Q96RJ0 whole entry, looked up): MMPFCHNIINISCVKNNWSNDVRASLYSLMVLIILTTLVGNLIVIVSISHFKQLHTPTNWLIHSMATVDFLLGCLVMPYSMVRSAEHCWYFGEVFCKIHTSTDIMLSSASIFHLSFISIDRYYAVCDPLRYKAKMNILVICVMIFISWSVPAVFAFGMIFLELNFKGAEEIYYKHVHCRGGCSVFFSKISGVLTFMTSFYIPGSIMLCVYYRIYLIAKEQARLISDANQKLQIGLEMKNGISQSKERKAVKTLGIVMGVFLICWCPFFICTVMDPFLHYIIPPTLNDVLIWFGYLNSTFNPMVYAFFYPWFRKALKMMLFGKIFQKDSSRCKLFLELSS
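System: CHO-derived RD-HGA16 cells with stable Gα16 and human TAAR1. Times: 17-24 h plating, Fluo-8 75 min 37 °C, 30 min RT. Measured by: calcium-sensitive Fluo-8 signal, excitation 470-495, emission 515-575 nm. Read-out basis: % activation relative to PEA EC100 response. Control set: DMSO and PEA EC100. Repeats: no replicates (n 1).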
TAAR1 antag: human TAAR1 antagonism | CHO RD-HGA16 TAAR1, Fluo-8 calcium fluorescence, antagonist | AID 624466 | inhibition, % at 3 µM | Q96RJ0 | hit rate 1.5% among 360,000;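 active = inhibition above a per-plate cutoff, the mean inhibition of test compounds on that plate plus 3 SD, cut at about 49% in these data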;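 note: 0% = DMSO plus EC80 beta-PEA response and 100% = DMSO alone without agonist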
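Test system – hTAAR1-expressing CHO RD-HGA16 cells, Gα16-coupled · Reagent – β-PEA at EC80 concentration, post-compound challenge · Compound dosing – 3 µM, single point · Timing – 140 s kinetic read after compound, 140 s after agonist · Detection – Fluo-8 intracellular calcium dye fluorescence, real-time kinetic reads · Control set – DMSO and EC80 PEA controls · Repeats – n of 1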
CHO parental Ca: signal in parental CHO cells, OX1R antagonist counter-screen | parental CHO-K1, ATP-induced calcium, Fluo-8 fluorescence | inhibition, % at 5.6 µM | hit rate 0.63% among 330,000 | AID 463079;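 active = inhibition above that plate's mean sample inhibition plus 3 SD, cut at about 26% in these data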;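 note: 0% = ATP-challenged DMSO wells and 100% = DMSO wells without ATP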
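Material – parental CHO cells · Reagent – ATP stimulus · Compound – single nominal dose of 5.6 µM per compound · Detection – Fluo-8 fluorescence · Read-out basis – percent inhibition of calcium signal · Controls – ATP-challenged DMSO wells low, unchallenged DMSO wells high · Repeats – no replicates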
OX1R antag-2: human HCRTR1 antagonism | O43613 | CHO/OX1R cells, Fluo-8 calcium fluorescence, orexin A | inhibition, % at 5 µM | hit rate 0.43% among 330,000;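 active = inhibition above its plate's threshold, mean inhibition of all tested compounds on the plate plus 3 SD, cut at about 37% in these data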;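 note: 0% = orexin A challenge wells and 100% = SB-334867-A antagonist wells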
The depositor's hits bear a star; x = not tested or not shown.

SMILES	GPR7 antagonist	OX1R antag-1	TAAR1 ag	TAAR1 antag	CHO parental Ca	OX1R antag-2
CN1CCCCC(NC(=O)CCl)C1=O (stereo unspecified)	x	x	1	-12	x	x
Cc1ccc(S(=O)(=O)N(C)c2cccc3c2S(=O)(=O)N([C@H](C)c2ccccc2)C[C@@H](COCc2ccccc2)O3)cc1	x	x	1	8	x	x
CCc1ccc(NC(=O)C(C)OC(=O)/C=C/c2ccc(O)c(OC)c2)cc1 (stereo unspecified)	x	4	111*	82*	6	33
CS(=O)(=O)N1CCN(c2ccccc2NC(=O)c2ccc([N+](=O)[O-])o2)CC1	-15	35	10	8	-20	-2
COCC(=O)N[C@@H]1c2cc(OC)c(OC)cc2C[C@H]1OCc1ccccc1	x	1	2	5	-13	-34
COc1ccc(S(=O)(=O)N(C)[C@H]2C[C@H]3c4cc(-c5ccccc5)ccc4CCN3C(=O)[C@H]2[C@H](C)O)cc1	x	x	8	56*	x	x
CC1CCCN(c2cccc3c2S(=O)(=O)N(Cc2cccc(F)c2)[C@@H](C)[C@H](c2ccccc2)O3)C1 (stereo partly specified)	x	x	7	-26	x	x
C[C@H]1O[C@H](C2CCCC2)CC2=C1C(=O)OC(C)(C)O2	x	x	-1	-5	x	x
O=[N+]([O-])c1ccc2c(c1)C(O)n1nc(-c3ccc(Cl)cc3Cl)nc1S2 (stereo unspecified)	0	16	5	9	-9	-9
CN1CCN(c2ccc([N+](=O)[O-])cc2/C=N/NC(=O)c2cccc([N+](=O)[O-])c2)CC1	-3	66*	2	-8	-16	-29
CN(C)C(C)(C)/C=C/C(O)(c1ccccc1)c1ccccc1	-11	3	0	-3	-4	-11
CC(C)C1O/C(=N/C(=O)Nc2ccc(Cl)c(Cl)c2)NC1=O (stereo unspecified)	17	11	31	-28	44*	38
COc1ccc(-c2cn(Cc3ccc([N+](=O)[O-])cc3)nn2)cc1	19	28	11	13	-6	-16
CC1=CC(=O)C(C(C)C)=C/C1=N/OS(=O)(=O)c1ccccc1	81*	64*	20	43	71*	75*
CCOCCCNC(=O)CN1C(=O)/C(=C/c2ccccc2C)Sc2ccccc21	-7	12	2	5	-12	-5
Cc1ccc2nc(NC(=O)c3ccc(Cl)s3)sc2c1	-9	14	0	-21	-10	-6
Cc1c(NC(=O)c2ccc([N+](=O)[O-])o2)cccc1-c1nc2ncccc2o1	10	63*	2	13	-15	-3
COCCN1C(=O)CN(S(C)(=O)=O)CC1(C)C(=O)NCc1ccccc1 (stereo unspecified)	x	x	0	-11	x	x
COc1cc(/C=N/Nc2nc(C)cc(C)n2)ccc1O	x	x	0	-1	x	x
NC(=O)c1ccc2c(c1)S(=O)(=O)c1ccccc1C2=O	3	65*	2	2	-13	-15
CC1CCN(C(=O)c2ccc([N+](=O)[O-])o2)CC1	-4	44*	-4	6	-5	-10
O=C(COC(=O)c1ccccc1NS(=O)(=O)c1ccc(Cl)cc1)NCc1ccccc1	-2	49*	3	6	-9	-26
COC(=O)[C@]12CCCCC=C1N(CCc1ccc(OC)c(OC)c1)C(=O)[C@H](CC(=O)N1CCC(c3ccccc3)CC1)C2	x	x	5	67*	x	x
Cn1cccc1/C=N/n1c(-c2ccc(C(C)(C)C)cc2)n[nH]c1=S	-23	7	26	52*	2	-8
N#CC1=C(c2ccccc2)/C(=C/c2ccccc2)OC1=O	-8	33	12	58*	-2	17
SMILES	GPR7 antagonist	OX1R antag-1	TAAR1 ag	TAAR1 antag	CHO parental Ca	OX1R antag-2
O=c1c2ccccc2oc2cc(C#CC3(O)CCCCC3)ccc12	x	61*	31	28	-34	-20
Cc1ccc(C(=O)N2c3ccccc3Sc3ccccc32)cc1	x	x	-1	-16	x	x
CCc1nc2ccc(C(=O)Nc3cccc(OCC(=O)N(C)C)c3)cn2c1N(C)Cc1ccc(OC)cc1	x	x	11	54*	x	x
Cc1ccc(NC(=O)/C(=C\c2cccc([N+](=O)[O-])c2)NC(=O)c2cccs2)cc1	1	52*	4	-8	-1	7
Cc1ccccc1CN1[C@@H](CC2CCCCC2)COCCS1(=O)=O	-2	68*	10	5	-32	-33
C/C=C/c1ccc2c(c1)O[C@H](CN(C)C(=O)NC1CCCC1)[C@H](C)CN([C@H](C)CO)S2(=O)=O	x	x	-1	-7	x	x
O=c1c(/C=N/O)c(Nc2ccccc2)nc2ccccn12	-12	73*	1	-31	0	9
O=C(NCCc1c[nH]c2ccccc12)/C(=C\c1cccnc1)NC(=O)c1ccco1	2	14	4	8	-9	-6
Cc1ccc(F)cc1N=Cc1c(O)c2ccccc2oc1=O	-12	58*	x	x	-4	-20
CC(C)(C)c1cc(NCc2ccccn2)n2ncc(-c3ccc(Cl)cc3)c2n1	-3	18	3	-21	-16	-16
Cc1cc(C)cc(NC(=O)CSc2nnc(Cc3cccn3C)n2-c2ccc(F)cc2)c1	-8	18	2	-9	-17	-18
Cc1cc(C(=O)N2CCC2(C)C(=O)O)nn1C(C)(C)C (stereo unspecified)	x	x	1	-3	x	x
C[C@@H]1CN([C@@H](C)CO)C(=O)c2cc(Br)cnc2O[C@H]1CN(C)Cc1ccccc1C(=O)O	x	x	2	-8	x	x
CC(C)CNC(=O)C1C(=O)Nc2ccccc2C(=O)N1C(C)(C)C (stereo unspecified)	x	x	6	-19	x	x
CCn1cc(C(=O)NCCCOC)c(=O)c2cc(S(=O)(=O)N3CCCC3)ccc21	-12	13	1	-44	-8	-10
NC(=O)c1ccc(NCCc2cccs2)cc1	x	x	15	-21	x	x
CCn1c2c(n(C(C)=O)c1=O)C[C@@H](c1ccccc1)[C@@H](C)[C@@H](C(=O)N1CCCC1)C2	x	x	1	-20	x	x
COc1ccc(NC(=O)C2=Cc3cccc(OC)c3OC2)cc1	20*	40	1	-5	-20	-3
COc1cc(/C=C2\C(=O)NN(c3ccccc3)C2=O)ccc1OCC(N)=O	-10	3	5	-20	-9	-9
CC(C)c1ccc(NC(=O)C2Cc3c(-c4ccccc4Oc4ccccc4)ccnc3O2)cc1 (stereo unspecified)	x	x	0	11	x	x
O=C(NNC(=O)c1ccccc1Cl)c1ccccc1Cl	-13	4	2	-1	-16	-8
Cc1ccc(C(=O)N2CCC[C@@H]2C(=O)N2CCC[C@@H]2C(=O)NCc2ccccc2)cc1	x	x	-1	-14	x	x
COc1ccccc1/C=C/C(=O)OCC(=O)N1CCc2ccccc21	x	32*	1	7	-36	-4
Cc1cccc(OC2CCN(Cc3nc(CC4CC4)no3)CC2)c1	20*	14	1	-2	-10	-15
O=C(Nc1ccc(Br)cc1)c1ccc(F)c(S(=O)(=O)NCc2cccs2)c1	10	94*	12	4	0	55*
O=C1N=C(N2CCOCC2)S/C1=C\c1cccnc1	-15	37*	2	-9	7	-4
